PostGolgi yeast – growth inhibition of a yeast mutant, post-Golgi transport screen; post-Golgi transport phenotypic cell assay; inhibition, % at 10 µM; 0.9% of 98,000 active; AID 739;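 note: yeast cells grown in 1536-well plates; yeast grown about 18 h at 30C before absorbance read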
PLAP activator – activates human placental alkaline phosphatase. AID 696. P05187. 1.2% of 96,000 active. purified PLAP enzyme, luminescent substrate read-out; hits give high values. activation fold at 20 µM; in the data active = activation fold above about 2
Target sequence (P05187 whole entry, looked up): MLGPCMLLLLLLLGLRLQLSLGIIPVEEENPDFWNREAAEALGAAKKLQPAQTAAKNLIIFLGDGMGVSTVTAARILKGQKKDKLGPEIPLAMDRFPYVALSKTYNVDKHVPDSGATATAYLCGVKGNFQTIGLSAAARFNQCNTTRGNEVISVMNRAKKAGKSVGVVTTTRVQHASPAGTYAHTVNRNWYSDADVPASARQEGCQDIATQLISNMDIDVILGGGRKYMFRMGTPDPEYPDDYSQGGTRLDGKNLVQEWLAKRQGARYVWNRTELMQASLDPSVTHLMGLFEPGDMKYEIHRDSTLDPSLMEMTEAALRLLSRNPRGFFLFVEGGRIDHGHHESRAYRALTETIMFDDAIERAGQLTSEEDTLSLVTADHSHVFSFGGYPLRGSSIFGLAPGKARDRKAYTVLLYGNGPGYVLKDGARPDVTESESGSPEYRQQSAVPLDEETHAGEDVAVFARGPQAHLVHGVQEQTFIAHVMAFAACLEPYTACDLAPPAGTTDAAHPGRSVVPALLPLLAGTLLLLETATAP
HePTP inh – inhibitors of human HePTP phosphatase; P35236; recombinant HePTP phosphatase activity, OD absorbance; inhibition, % at 20 µM; 0.64% of 110,000 active; in the data active = inhibition above about 50%;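 note: plate controls were vehicle for no effect and reference inhibitor for full effect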
Ecoli WT expand – growth inhibitors of E. coli BW25113 wild type | AID 710 | growth inhibition, % at 100 µM | OD600 absorbance | 0.15% of 98,000 active;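 active = growth inhibition above about 50% at one test dose, limit read from the data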;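 note: growth measured after 20 h incubation at 37 °C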
PostGolgi ctrl – yeast control strain growth, post-Golgi counter-screen; efflux-deficient yeast background strain, growth absorbance A615, 16 h; inhibition, % at 10 µM; 5% of 98,000 active; AID 738
tolC growth inh – E. coli tolC mutant growth inhibition; AID 573; growth inhibition, % at 10 µM (by protocol); E. coli BW25113 tolC mutant growth, OD615; 2.2% of 65,000 active;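 active = growth inhibition at or above a cutoff equal to the mean over every tested compound plus 3 SD, cut at about 60% in these data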;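 note: growth measured after 20 h incubation at 37 °C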
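Test system: tolC-deleted E. coli BW25113 | Medium: LB with kanamycin 50 µg/mL | Compound dosing: Single concentration, 10 µM final per compound | Schedule: 37 °C, 20 h exposure | Measured by: OD at 615 nm | Evaluation: Percent growth inhibition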
An asterisk follows results filed as active. Rows were chosen to be rich in hits. Some 5.4% of all compounds tested hit in one or more screens of this group. Cut-off read from the data, not from the text of the source, unless noted: active = inhibition above about 30%; inactive = the rest.

Cc1ccc(-n2nnnc2C(Cl)(Cl)c2nnnn2-c2ccc(C)cc2)cc1 was read as PostGolgi yeast 108*, PLAP activator 0.9, Ecoli WT expand -2 and PostGolgi ctrl 100*.
For Oc1ccc2ccccc2c1/C=N/Nc1nnc(-c2ncc[nH]2)c2ccccc12 the results were PostGolgi yeast 9, PLAP activator 1.4, Ecoli WT expand 9 and PostGolgi ctrl 39*.
`CCCC1=NN2C(=N)/C(=C/c3ccc(-c4ccc([N+](=O)[O-])cc4C)o3)C(=O)N=C2S1` gave HePTP inh 82*.
`O=S(=O)(NCCSc1ccc(Cl)cc1)c1ccc(F)cc1` gave PostGolgi yeast -1, PLAP activator 1.1, Ecoli WT expand 21 and PostGolgi ctrl 19.
`CCn1c(CNc2ccc(C(=O)O)cc2)nc2ccccc21` gave PostGolgi yeast 39*, PLAP activator 1.1, Ecoli WT expand -2 and PostGolgi ctrl 11.
For COC(=O)c1c(C)oc2cc(Br)c(OCc3ccc([N+](=O)[O-])cc3)cc12 the results were HePTP inh 4.
`COCCN(CCOC)C(=O)c1cc2sc3ccccc3c2s1` gave PostGolgi yeast -10, PLAP activator 1.5, HePTP inh 0, Ecoli WT expand 8, PostGolgi ctrl 1 and tolC growth inh 17.
Screening O=C(Cn1c(S(=O)(=O)Cc2ccccc2)nc2ccccc21)N1CCCCC1 returned PostGolgi yeast -18, PLAP activator 0.9, HePTP inh -9, Ecoli WT expand -4, PostGolgi ctrl 35* and tolC growth inh -5.
O=C1c2cccc3c([N+](=O)[O-])ccc(c23)C(=O)N1c1ccccn1 was read as PostGolgi yeast 18, PLAP activator 1.1, Ecoli WT expand 4 and PostGolgi ctrl 19.
Screening COC(OC)c1cn(-c2ccccc2)nc1-c1ccccc1 returned HePTP inh 6.
Screening CC(C)NC(=O)c1sc2nc3c(c(-c4cccs4)c2c1N)CN(C)CC3 returned PostGolgi yeast -1, PLAP activator 2*, Ecoli WT expand 2 and PostGolgi ctrl 17.
For Cc1nnc(N/N=C/c2ccc(C(=O)O)cc2)[nH]c1=O the results were HePTP inh 6.
`c1ccc(CN(Cc2ccco2)C(c2ccncc2)c2nnnn2C2CCCC2)cc1` (stereo not given) gave PostGolgi yeast 1, PLAP activator 1.3, HePTP inh 10, Ecoli WT expand -6, PostGolgi ctrl 21 and tolC growth inh 64*.
`Cc1sc(NC(=O)CSc2nnc(-c3ccccc3)o2)c(C#N)c1C` gave PostGolgi yeast 0, PLAP activator 1, HePTP inh 1, Ecoli WT expand -2, PostGolgi ctrl 46* and tolC growth inh 7.
Brc1ccc2ncnc(Nc3ccccc3)c2c1 was read as HePTP inh -14.
Cc1ccc(C)c(S(=O)(=O)Nc2ccc(C)c(C)c2)c1 was read as HePTP inh 4.
Screening CCCOc1ccccc1C1CC(=O)Nc2cc3c(cc21)OCCO3 (stereo not given) returned PostGolgi yeast -2, HePTP inh 7, Ecoli WT expand -7, PostGolgi ctrl 26 and tolC growth inh 85*.
`CCN(CC)S(=O)(=O)c1cc(NC(=O)C(=O)c2c(-c3ccccc3)cc3ccccn23)ccc1C` gave PostGolgi yeast -2, PLAP activator 1.5, Ecoli WT expand -16 and PostGolgi ctrl 13.
Screening COc1ccc2c(c1)CCc1c(C(=O)N3CC4(C)CC3CC(C)(C)C4)noc1-2 (stereo not given) returned PostGolgi yeast -7, PLAP activator 1.2, HePTP inh 3, Ecoli WT expand -16, PostGolgi ctrl 38* and tolC growth inh 59.
Screening CC(=O)OCCNC(=O)/C(=C\c1ccc(Br)cc1)NC(=O)c1ccc(Br)o1 returned HePTP inh 5.
Cc1ccc(-c2ccc(=O)n(CC(=O)N3CCN(c4cc(Cl)ccc4C)CC3)n2)cc1 was read as PostGolgi yeast 17, PLAP activator 1.1, Ecoli WT expand -3 and PostGolgi ctrl 47*.
COc1c(N2CCN(C(=S)NCc3ccccc3)C(C)C2)c(F)cc2c(=O)c(C(=O)O)cn(C3CC3)c12 (stereo not given) was read as PostGolgi yeast -2, PLAP activator 1, Ecoli WT expand 88* and PostGolgi ctrl 24.
O=C(N/N=C\c1ccccc1)c1sccc1-n1cccc1 was read as PostGolgi yeast -18, PLAP activator 1, Ecoli WT expand 0 and PostGolgi ctrl 1.
COC(=O)c1ccc(Oc2nc(N3CCCCC3)nc(N3CCOCC3)n2)cc1 was read as PostGolgi yeast -12, PLAP activator 1, HePTP inh 3, Ecoli WT expand -5, PostGolgi ctrl 8 and tolC growth inh 66*.
`CC(=O)c1c(C)[nH]c(C(=O)OCC(=O)N2CCN(S(=O)(=O)c3ccc(C)cc3C)CC2)c1C` gave PostGolgi yeast 12, PLAP activator 2*, Ecoli WT expand 1 and PostGolgi ctrl -2.
`Cc1oc(C)c2c(=O)ccc3c(c12)OC(N)=C(C#N)C3c1ccc(F)cc1` (stereo not given) gave PostGolgi yeast -1, PLAP activator 1.1, HePTP inh 6, Ecoli WT expand 24, PostGolgi ctrl -5 and tolC growth inh 6.
Screening COc1cc(C)nc(N(Cc2ccccc2)S(=O)(=O)c2ccccc2)n1 returned PostGolgi yeast -1, PLAP activator 0.9, HePTP inh 0, Ecoli WT expand -15, PostGolgi ctrl 33* and tolC growth inh 55.
`Cc1ccc(S(=O)(=O)N2CCN(C(=O)CSC3CCCC3)CC2)c(C)c1` gave PostGolgi yeast 3, PLAP activator 1.5, HePTP inh 8, Ecoli WT expand 5, PostGolgi ctrl 9 and tolC growth inh 30.
Screening O=C(Nc1ccc(Cl)c(Cl)c1)Nn1cnnc1 returned HePTP inh 5.
Screening O=C(Nc1ccc(NC(=O)c2ccc(Cl)c(S(=O)(=O)N3CCOCC3)c2)cc1)c1ccccc1 returned HePTP inh -22.
CS(=O)(=O)c1ccccc1-c1nc(-c2ccc(C(F)(F)F)cc2)no1 was read as PostGolgi yeast -12, PLAP activator 0.9, Ecoli WT expand 3 and PostGolgi ctrl 31*.
COCc1[nH]nc2c1C(c1ccc(OC)c(OC)c1)C(C#N)=C(N)O2 (stereo not given) was read as PostGolgi yeast 6, PLAP activator 1, HePTP inh 2, Ecoli WT expand 9, PostGolgi ctrl 8 and tolC growth inh -21.
O=C(NC1CCCCC1)c1ccc2nc3ccccc3nc2c1 was read as HePTP inh -7.
`CSc1ccccc1NC(=O)CN(C1CCCCC1)S(C)(=O)=O` gave PostGolgi yeast 0, PLAP activator 2*, Ecoli WT expand 2 and PostGolgi ctrl 4.

Screens as filed in PubChem.
